Results taken from ChEMBL document CHEMBL4130550, “Antiproliferative Dimeric Aporphinoid Alkaloids from the Roots of Thalictrum cultratum” (J Nat Prod, 2017).
Active and inactive are the calls of the source. The calls are words filed in the database; no cut-off is given here.

Columns and labels:
HL-60 [1] = test: Induction of apoptosis in human HL60 cells assessed as early apoptotic cells at 1.5 uM after 48 hrs by Annexin-V-FITC/propidium iodide staining based flow cytometric method (reference value: 2.8%); assay type: functional
HL-60 [2] = test: Induction of apoptosis in human HL60 cells assessed as necrotic cells at 1.5 uM after 24 hrs by Annexin-V-FITC/propidium iodide staining based flow cytometric method (reference value: 0.47%); assay type: functional
HL-60 [3] = test: Induction of apoptosis in human HL60 cells after 24 hrs by Annexin-V-APC/7-AAD staining based flow cytometric method; assay type: functional, cell-based
Summary of the method: (§1)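 HL-60 are seeded overnight in six-well plates, then treated in triplicate with 0.06, 0.3 or 1.5 μM, or untreated, for 24 h. Cells are washed in PBS and taken up in annexin V binding buffer. Annexin V-APC is added for 15 min in the dark at 25 °C, and 7-AAD just before flow cytometry. Early apoptosis is annexin V-APC only; late apoptosis is annexin V-APC/7-AAD.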

HL-60 [4] = test: Antiproliferative activity against human HL60 cells after 72 hrs by tryphan blue staining based hematocytometric method; assay type: functional, cell-based; conditions: HL-60, 72 h
Summary of the method: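 HL-60 (ATCC) in RPMI-1640 with 10% heat-inactivated FBS, 1 mM glutamine and penicillin/streptomycin, 37 °C, 5% CO2. Cells at 4.5 × 10^4 cells/mL are exposed to a concentration gradient (DMSO stock diluted in absolute EtOH) for 72 h. Trypan blue is added and total cells are counted on a hematocytometer. IC50 is the mean of three parallel experiments. Negative reference is 0.1% DMSO.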

HL-60 [5] = test: Induction of apoptosis in human HL60 cells assessed as late apoptotic cells at 1.5 uM after 24 hrs by Annexin-V-FITC/propidium iodide staining based flow cytometric method (reference value: 2.53%); assay type: functional
HL-60 [6] = test: Induction of apoptosis in human HL60 cells assessed as late apoptotic cells at 1.5 uM after 72 hrs by Annexin-V-FITC/propidium iodide staining based flow cytometric method (reference value: 2.53%); assay type: functional
HL-60 [7] = test: Induction of apoptosis in human HL60 cells assessed as late apoptotic cells at 0.3 uM after 24 hrs by Annexin-V-APC/7-AAD staining based flow cytometric method (reference value: 1.99%); assay type: functional; summary of the method: as §1
HL-60 [8] = test: Induction of apoptosis in human HL60 cells assessed as live cells at 1.5 uM after 72 hrs by Annexin-V-FITC/propidium iodide staining based flow cytometric method (reference value: 94.19%); assay type: functional
HL-60 [9] = test: Cell cycle arrest in human HL60 cells assessed as accumulation at S phase at 0.3 uM after 24 hrs by propidium iodide staining based flow cytometric method (reference value: 25.75%); assay type: functional
HL-60 [10] = test: Cell cycle arrest in human HL60 cells assessed as accumulation at G1 phase at 1.5 uM after 24 hrs by propidium iodide staining based flow cytometric method (reference value: 43.32%); assay type: functional
HL-60 [11] = test: Cell cycle arrest in human HL60 cells assessed as accumulation at G2 phase at 0.3 uM after 24 hrs by propidium iodide staining based flow cytometric method (reference value: 30.93%); assay type: functional
HL-60 [12] = test: Induction of apoptosis in human HL60 cells assessed as live cells at 1.5 uM after 48 hrs by Annexin-V-FITC/propidium iodide staining based flow cytometric method (reference value: 94.19%); assay type: functional
HL-60 [13] = test: Induction of morphological changes in human HL60 cells assessed as cell shrinkage at 0.06 to 1.5 uM after 24 hrs by Hoechst 33258 staining based fluorescence microscopic analysis; assay type: functional
HL-60 [14] = test: Induction of apoptosis in human HL60 cells at 1.5 uM by Annexin-V-FITC/propidium iodide staining based flow cytometric method; assay type: functional, cell-based; conditions: TDE = time-dependent effect
HL-60 [15] = test: Induction of mitochondrial membrane potential loss in human HL60 cells assessed as intact mitochondrial membrane potential at 0.06 uM after 24 hrs by JC1 staining based flow cytometric method (reference value: 99.42%); assay type: functional
HL-60 [16] = test: Induction of apoptosis in human HL60 cells assessed as necrotic cells at 0.3 uM after 24 hrs by Annexin-V-APC/7-AAD staining based flow cytometric method (reference value: 0.44%); assay type: functional; summary of the method: as §1

IC50 (HL-60 [4]): 1080 nM
Compound: COc1cc2c(c(Oc3ccc(C[C@H]4c5cc(OC)c6c(c5CCN4C)OCO6)cc3)c1OC)C[C@H]1c3c(c(OC)c(OC)c(OC)c3-2)CCN1C
Activity (HL-60 [1]): 28.78%
Activity (HL-60 [2]): 0.14%
Activity (HL-60 [3]): Dose-dependent effect
Activity (HL-60 [5]): 8.92%
Activity (HL-60 [6]): 31.66%
Activity (HL-60 [7]): 6.3%
Activity (HL-60 [8]): 36.09%
Activity (HL-60 [9]): 42.51%
Activity (HL-60 [10]): 33.02%
Activity (HL-60 [11]): 21.47%
Activity (HL-60 [12]): 52.96%
Activity (HL-60 [13]): Active
Activity (HL-60 [14]): Tde
Activity (HL-60 [15]): 75.9%
Activity (HL-60 [16]): 1.2%
